In ChEMBL document CHEMBL1221219, “Selective blockade of 2-arachidonoylglycerol hydrolysis produces cannabinoid behavioral effects” (Nat Chem Biol, 2009):
Calls of active or inactive are those of the source. The calls are words filed in the database; no cut-off is given here.

Columns and labels:
Mus musculus [1] = assay: Inhibition of FAAH in C57B1/6J mouse brain membrane at 4 mg/kg, ip after 4 hrs by competitive activity-based protein profiling method relative to control; format: functional; settings: route intraperitoneal
Outline: (§1)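 Male C57Bl/6J mice (6-8 weeks, 20-26 g) given inhibitor i.p. in 4:1 v/v PEG300:Tween80 at 4 ul g^-1 (4-40 mg kg^-1); vehicle controls. Brain membrane proteomes (1 mg ml^-1 in PBS) labelled with FP-rhodamine (2 μM) for 30 min at room temperature. Readout by SDS-PAGE and in-gel fluorescence scanning, compared with vehicle.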

Mus musculus [2] = assay: Inhibition of FAAH in intraperitoneally dosed C57B1/6J mouse brain membrane after 4 hrs by competitive activity-based protein profiling method; format: functional, organism-based; outline: as §1
Mus musculus [3] = assay: Inhibition of […] in C57B1/6J mouse brain membrane assessed as residual 2-AG hydrolysis activity at 16 mg/kg, ip after 4 hrs relative to control; format: functional; settings: route intraperitoneal
Outline: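 Brain membranes from mice given 4-40 mg kg^-1 i.p. for 4 h were assayed for 2-AG hydrolysis by LC-MS substrate assay. Activity is expressed relative to vehicle control.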

Mus musculus [4] = assay: Inhibition of MAGL in C57B1/6J mouse brain membrane at 16 mg/kg, ip after 4 hrs by competitive activity-based protein profiling-MudPIT method; format: functional, organism-based; set-up: dose 16 mg/kg
Outline: (§2)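 After i.p. dosing in 4:1 PEG300:Tween80, male C57Bl/6J mice were killed at 4 h. Brain membrane proteomes from treated and vehicle mice were labelled with FP-biotin. Labelled proteins were enriched on avidin, digested on-bead with trypsin and analysed by multidimensional LC-MS. Proteins were identified by SEQUEST, and dosed samples were compared with vehicle.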

Mus musculus [5] = assay: Inhibition of ABHD12 in C57B1/6J mouse brain membrane at 16 mg/kg, ip after 4 hrs by competitive activity-based protein profiling-MudPIT method; format: functional, organism-based; set-up: dose 16 mg/kg
Outline: (§3)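 Mice were dosed 16 mg kg^-1 i.p. or vehicle and killed at 4 h. Brain membrane proteomes were labelled with FP-biotin, avidin-enriched, trypsin-digested on bead, analysed by multidimensional LC-MS and identified by SEQUEST.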

Mus musculus [6] = assay: Inhibition of PPME1 in C57B1/6J mouse brain membrane at 16 mg/kg, ip after 4 hrs by competitive activity-based protein profiling-MudPIT method; format: functional, organism-based; set-up: dose 16 mg/kg; outline: as §2
Mus musculus [7] = assay: Inhibition of CTHA in C57B1/6J mouse brain membrane at 16 mg/kg, ip after 4 hrs by competitive activity-based protein profiling-MudPIT method; format: functional, organism-based; set-up: dose 16 mg/kg; outline: as §3
Mus musculus [8] = assay: Inhibition of DPP8 in C57B1/6J mouse brain membrane at 16 mg/kg, ip after 4 hrs by competitive activity-based protein profiling-MudPIT method; format: functional, organism-based; set-up: dose 16 mg/kg; outline: as §3
Mus musculus [9] = assay: Inhibition of ACOT1 in C57B1/6J mouse brain membrane at 16 mg/kg, ip after 4 hrs by competitive activity-based protein profiling-MudPIT method; format: functional, organism-based; set-up: dose 16 mg/kg; outline: as §3
Mus musculus [10] = assay: Inhibition of DPP9 in C57B1/6J mouse brain membrane at 16 mg/kg, ip after 4 hrs by competitive activity-based protein profiling-MudPIT method; format: functional, organism-based; set-up: dose 16 mg/kg; outline: as §3
Mus musculus [11] = assay: Inhibition of LPL1 in C57B1/6J mouse brain membrane at 16 mg/kg, ip after 4 hrs by competitive activity-based protein profiling-MudPIT method; format: functional, organism-based; set-up: dose 16 mg/kg; outline: as §2
Mus musculus [12] = assay: Inhibition of LYPLA3 in C57B1/6J mouse brain membrane at 16 mg/kg, ip after 4 hrs by competitive activity-based protein profiling-MudPIT method; format: functional, organism-based; set-up: dose 16 mg/kg; outline: as §2
Mus musculus [13] = assay: Inhibition of PAFAH-1Bg in C57B1/6J mouse brain membrane at 16 mg/kg, ip after 4 hrs by competitive activity-based protein profiling-MudPIT method; format: functional, organism-based; set-up: dose 16 mg/kg; outline: as §2
Mus musculus [14] = assay: Change in oleic acid in intraperitoneally dosed C57B1/6J mouse brain by LC-MS; format: functional, organism-based
Outline: (§4)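 Male C57Bl/6J mice given 4, 8, 16 or 40 mg kg^-1 i.p. in 4:1 PEG300:Tween80 at 4 μl g^-1, or vehicle, and killed after 4 h. Whole-brain lipids were quantified by LC-MS.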

Mus musculus [15] = assay: Change in arachidonic acid levels in intraperitoneally dosed C57B1/6J mouse brain by LC-MS; format: functional, organism-based; outline: as §4
Mus musculus [16] = assay: Inhibition of MAGL in orally dosed C57B1/6J mouse brain membrane after 4 hrs; format: functional, organism-based
Outline: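 Oral dosing used male C57Bl/6J mice (6-8 weeks) given inhibitor in PEG300 vehicle at 4 ul g^-1, handled as for i.p. dosing. Brains were taken 4 h later for analysis of brain membrane hydrolase activity.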

Mus musculus [17] = assay: Induction of hypothermia in CB1 receptor deficient C57B1/6J mouse at 16 mg/kg, ip; format: functional, organism-based; set-up: dose 16 mg/kg
Outline: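 Male C57Bl/6J mice, 6-8 weeks, 20-26 g, given 16 mg kg^-1 i.p. in 4:1 v/v PEG300:Tween80 at 4 μl g^-1; vehicle controls received PEG300:Tween80 alone. Cannabinoid effects were scored in the tetrad test.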

[18] = molecular target: T1, Monoacylglycerol lipase ABHD6 (Mus musculus) (UniProt Q8R2Y0); assay: Inhibition of ABHD6 in C57B1/6J mouse brain membrane at 10 uM after 30 mins by competitive activity-based protein profiling method; format: cell membranes
T1 sequence (whole entry): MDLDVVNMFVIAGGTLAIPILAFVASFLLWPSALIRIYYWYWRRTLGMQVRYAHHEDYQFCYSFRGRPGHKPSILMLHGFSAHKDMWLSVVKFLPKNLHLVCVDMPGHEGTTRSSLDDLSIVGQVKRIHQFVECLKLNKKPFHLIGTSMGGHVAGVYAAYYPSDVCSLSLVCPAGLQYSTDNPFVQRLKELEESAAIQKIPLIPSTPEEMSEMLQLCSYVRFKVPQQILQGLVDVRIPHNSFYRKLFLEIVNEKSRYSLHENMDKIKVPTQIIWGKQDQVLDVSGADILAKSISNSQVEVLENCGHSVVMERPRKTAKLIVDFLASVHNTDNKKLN
Outline: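 Mouse brain membrane proteome at 1 mg ml^-1 in PBS was preincubated with inhibitor (1 nM-10 μM) for 30 min at 37°C. FP-rhodamine was then added at 2 μM final for 30 min at room temperature, followed by SDS-PAGE and in-gel fluorescence scanning.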

[19] = molecular target: T2, Monoglyceride lipase (Mus musculus) (UniProt O35678); settings: C57B1/6J, Brain, Membrane, 50 nM
T2 sequence (whole entry): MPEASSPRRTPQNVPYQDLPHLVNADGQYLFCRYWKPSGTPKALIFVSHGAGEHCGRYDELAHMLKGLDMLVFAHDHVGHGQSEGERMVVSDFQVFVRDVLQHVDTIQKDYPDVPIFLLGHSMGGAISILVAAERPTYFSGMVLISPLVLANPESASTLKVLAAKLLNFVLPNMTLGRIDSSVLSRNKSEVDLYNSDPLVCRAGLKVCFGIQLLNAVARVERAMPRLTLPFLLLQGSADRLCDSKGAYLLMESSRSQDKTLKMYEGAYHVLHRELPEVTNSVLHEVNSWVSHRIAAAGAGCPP

## O=C(Oc1ccc([N+](=O)[O-])cc1)N1CCC(C(O)(c2ccc3c(c2)OCO3)c2ccc3c(c2)OCO3)CC1
Mus musculus [1]
  inhibition in vivo at 4 mg/kg: < 20%
Mus musculus [2]
  inhibition: Dose-dependent effect
Mus musculus [3]
  Activity: 35%
Mus musculus [4]
  inhibition: Active
Mus musculus [5]
  inhibition: inactive
Mus musculus [6]
  inhibition: inactive
Mus musculus [7]
  inhibition: inactive
Mus musculus [8]
  inhibition: inactive
Mus musculus [9]
  inhibition: inactive
Mus musculus [10]
  inhibition: inactive
Mus musculus [11]
  inhibition: inactive
Mus musculus [12]
  inhibition: inactive
Mus musculus [13]
  inhibition: inactive
Mus musculus [14]
  Activity: inactive
Mus musculus [15]
  Activity: inactive
Mus musculus [16]
  inhibition: Active
Mus musculus [17]
  Activity: inactive
[18]
  inhibition: Active
[19]
  inhibition: Active
